Where “and” joins values, the source holds several entries; their conditions need not be identical. Identical values can stand only once.
Test system: HEK-293T
Experiment: Multiplex assay against HEK293T
Format: toxicity, cell-based
Settings: human
Method in brief: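 At seeding, live cells were stained with Hoechst33342, BioTracker Green Microtubule Cytoskeleton Dye, MitoTracker Red and Annexin V Alexa Fluor 680. After compound addition they were imaged on a CQ1 microscope at 37°C and 5% CO2, and CellPathfinder machine-learning gating sorted them into Hoechst high-intensity objects or normal cells, with normal cells further split into healthy, pyknosed or fragmented nuclei and pyknosed cells into mitotic or apoptotic. Tubulin, mitochondrial-mass and membrane-permeability phenotypes are given as per cents of cells with healthy nuclei.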

[1] = 12 h, 1 µM, compound concentration 1 uM
[2] = 12 h, 10 µM, compound concentration 10 uM
[3] = 24 h, 1 µM, compound concentration 1 uM
[4] = 24 h, 10 µM, compound concentration 10 uM
[5] = 48 h, 1 µM, compound concentration 1 uM
[6] = 48 h, 10 µM, compound concentration 10 uM

CN1CC[C@@]23CCCC[C@@H]2[C@@H]1Cc1ccc(O)cc13.O=C(O)C(O)C(O)C(=O)O
Population Apoptotic (%) [1]: 5.07% and 6.25%
Population Fragmented Nuclei (%) [1]: 0% and 2.38%
Population Healthy Nuclei (%) [1]: 61.34% and 21.43%
Population Hoechst High Intensity Objects (%) [1]: 0.28% and 0.59%
Population Membrane Permeable-Phenotype (%) [1]: 0%
Population Mitochondria Different-Phenotype (%) [1]: 31.51% and 13.89%
Population Mitotic Cells (%) [1]: 94.93% and 93.75%
Population Normal (%) [1]: 99.72% and 99.41%
Population Pyknosed Nuclei (%) [1]: 38.66% and 76.19%
Total Cell Count [1]: 358 and 169
Population Apoptotic (%) [2]: 7.34% and 9.57%
Population Fragmented Nuclei (%) [2]: 0.33% and 1.28%
Population Healthy Nuclei (%) [2]: 63.93% and 25%
Population Hoechst High Intensity Objects (%) [2]: 0%
Population Membrane Permeable-Phenotype (%) [2]: 0% and 2.56%
Population Mitochondria Different-Phenotype (%) [2]: 30.77%
Population Mitotic Cells (%) [2]: 92.66% and 90.43%
Population Normal (%) [2]: 100%
Population Pyknosed Nuclei (%) [2]: 35.74% and 73.72%
Total Cell Count [2]: 305 and 156
Population Apoptotic (%) [3]: 13.27% and 11.22%
Population Fragmented Nuclei (%) [3]: 1.37% and 2.04%
Population Healthy Nuclei (%) [3]: 83.74% and 47.96%
Population Hoechst High Intensity Objects (%) [3]: 0.15% and 0.51%
Population Membrane Permeable-Phenotype (%) [3]: 1.27% and 3.19%
Population Mitochondria Different-Phenotype (%) [3]: 9.98% and 11.7%
Population Mitotic Cells (%) [3]: 86.73% and 88.78%
Population Normal (%) [3]: 99.85% and 99.49%
Population Tubulin-Different-Phenotype (%) [3]: 6.17% and 3.19%
Population Apoptotic (%) [4]: 10.81% and 11.46%
Population Fragmented Nuclei (%) [4]: 0.62% and 0.67%
Population Healthy Nuclei (%) [4]: 76.45% and 35.33%
Population Hoechst High Intensity Objects (%) [4]: 0%
Population Membrane Permeable-Phenotype (%) [4]: 0.54% and 0%
Population Mitochondria Different-Phenotype (%) [4]: 20.54% and 11.32%
Population Mitotic Cells (%) [4]: 89.19% and 88.54%
Population Normal (%) [4]: 100%
Population Pyknosed Nuclei (%) [4]: 22.93% and 64%
Population Tubulin-Different-Phenotype (%) [4]: 12.16% and 9.43%
Population Fragmented Nuclei (%) [5]: 4.07% and 2.37%
Population Healthy Nuclei (%) [5]: 87.05% and 78.04%
Population Hoechst High Intensity Objects (%) [5]: 0%
Population Membrane Permeable-Phenotype (%) [5]: 3.59% and 4.18%
Population Mitochondria Different-Phenotype (%) [5]: 11.36% and 7.6%
Population Mitotic Cells (%) [5]: 97.89% and 83.33%
Population Normal (%) [5]: 100%
Population Pyknosed Nuclei (%) [5]: 8.89% and 19.58%
Population Fragmented Nuclei (%) [6]: 2.47% and 1.7%
Population Healthy Nuclei (%) [6]: 87.64% and 68.94%
Population Hoechst High Intensity Objects (%) [6]: 0%
Population Membrane Permeable-Phenotype (%) [6]: 5.64% and 3.09%
Population Mitochondria Different-Phenotype (%) [6]: 15.29% and 22.84%
Population Mitotic Cells (%) [6]: 95.19% and 81.16%
Population Normal (%) [6]: 100%
Population Pyknosed Nuclei (%) [6]: 9.89% and 29.36%

CCCCCN1C(=O)C2(COc3cc4c(cc32)OCO4)c2ccccc21 (centres undefined)
Population Apoptotic (%) [1]: 10.57% and 8.94%
Population Fragmented Nuclei (%) [1]: 1.96% and 2%
Population Hoechst High Intensity Objects (%) [1]: 0%
Population Membrane Permeable-Phenotype (%) [1]: 0%
Population Mitotic Cells (%) [1]: 89.43% and 91.06%
Population Normal (%) [1]: 100%
Population Pyknosed Nuclei (%) [1]: 40.2% and 82%
Total Cell Count [1]: 306 and 150
Population Apoptotic (%) [2]: 8.79% and 6.67%
Population Fragmented Nuclei (%) [2]: 0.63% and 1.94%
Population Hoechst High Intensity Objects (%) [2]: 0.31% and 0%
Population Membrane Permeable-Phenotype (%) [2]: 1.48% and 0%
Population Mitochondria Different-Phenotype (%) [2]: 29.63% and 35.29%
Population Mitotic Cells (%) [2]: 91.21% and 93.33%
Population Normal (%) [2]: 99.69% and 100%
Population Pyknosed Nuclei (%) [2]: 57.05% and 87.1%
Total Cell Count [2]: 320 and 155
Population Apoptotic (%) [3]: 13.4% and 12.71%
Population Fragmented Nuclei (%) [3]: 1.54% and 2.04%
Population Healthy Nuclei (%) [3]: 79.73% and 37.76%
Population Hoechst High Intensity Objects (%) [3]: 0% and 0.51%
Population Membrane Permeable-Phenotype (%) [3]: 1.21% and 2.7%
Population Mitochondria Different-Phenotype (%) [3]: 16.46% and 10.81%
Population Mitotic Cells (%) [3]: 86.6% and 87.29%
Population Normal (%) [3]: 100% and 99.49%
Population Tubulin-Different-Phenotype (%) [3]: 11.86% and 4.05%
Total Cell Count [3]: 518 and 197
Population Apoptotic (%) [4]: 19.31% and 11.94%
Population Fragmented Nuclei (%) [4]: 1.12% and 2.34%
Population Hoechst High Intensity Objects (%) [4]: 0.22% and 0%
Population Membrane Permeable-Phenotype (%) [4]: 1.34% and 0%
Population Mitochondria Different-Phenotype (%) [4]: 25.5% and 21.21%
Population Mitotic Cells (%) [4]: 80.69% and 88.06%
Population Normal (%) [4]: 99.78% and 100%
Population Pyknosed Nuclei (%) [4]: 32.37% and 78.36%
Population Tubulin-Different-Phenotype (%) [4]: 30.2% and 15.15%
Total Cell Count [4]: 449 and 171
Population Apoptotic (%) [5]: 9.4% and 23.88%
Population Fragmented Nuclei (%) [5]: 2.17% and 2.27%
Population Healthy Nuclei (%) [5]: 88.04% and 75.97%
Population Hoechst High Intensity Objects (%) [5]: 0% and 0.65%
Population Membrane Permeable-Phenotype (%) [5]: 4.37% and 2.99%
Population Mitochondria Different-Phenotype (%) [5]: 13.77% and 12.82%
Population Mitotic Cells (%) [5]: 90.6% and 76.12%
Population Normal (%) [5]: 100% and 99.35%
Population Pyknosed Nuclei (%) [5]: 9.78% and 21.75%
Population Fragmented Nuclei (%) [6]: 2.44% and 0.93%
Population Healthy Nuclei (%) [6]: 80.51% and 57.41%
Population Hoechst High Intensity Objects (%) [6]: 0%
Population Membrane Permeable-Phenotype (%) [6]: 5.04% and 0%
Population Mitochondria Different-Phenotype (%) [6]: 42.8% and 31.45%
Population Mitotic Cells (%) [6]: 93.2% and 75.56%
Population Normal (%) [6]: 100%
Population Pyknosed Nuclei (%) [6]: 17.05% and 41.67%
